Experimental findings from ChEMBL document CHEMBL1145089, “Development of water-soluble prodrugs of the HIV-1 protease inhibitor KNI-727: importance of the conversion time for higher gastrointestinal absorption of prodrugs based on spontaneous chemical cleavage” (J Med Chem, 2003) are described below.

One may read the half-life as the time needed for the level to fall by half in the phase considered. One may read the Cmax as the peak of the concentration-time curve. Usually AUC stands for the area under the concentration-time curve, a measure of exposure. The bioavailability is dose-corrected exposure relative to a reference, in per cent. As a reminder, the Tmax is the time from dosing to the highest level.

Data set [1] can be described thus: In vitro half life at pH 7.4 and 37 degrees C. The format is ADME. Particulars: buffer. Summed up: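 Prodrug, added as 0.5 mM DMSO stock (10 μL into 1 mL), incubated in PBS pH 7.4 at 37 °C. Release of parent drug followed by RP-HPLC. t1/2 is the time to 50% release of parent drug. Means ± SEM of three experiments.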
Data set [2] in a line: C max was determined. The format is ADME, organism-based. The settings on record: in vivo. Put shortly:
(§1)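 Male Sprague–Dawley rats (240–300 g, n = 5 or 3), fasted overnight, given the agent intraduodenally via duodenal cannula at a dose equivalent to 10 mg/kg parent drug, in 50% PEG (8000) or saline, 1 mL/kg. Arterial blood taken at 5 min–8 h. Plasma was ethyl acetate extracted and the parent drug quantified by RP-HPLC (UV 202 nm). Cmax/Tmax from mean profiles; AUC0–8 by linear trapezoidal rule.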

The nature of data set [3]: Area under curve (AUC) was determined. Details: concentration or dose not given beside the values. Format: ADME. Put shortly:
as §1

Data set [4] is described as follows: Bioavailability. The format is ADME, organism-based. Particulars: eutheria, in vivo. Summed up: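 Rat intraduodenal dosing (dose equivalent to 10 mg/kg parent drug, 50% PEG or saline, 1 mL/kg). Plasma parent drug measured by RP-HPLC over 8 h. Bioavailability is the ratio of mean AUC0–8 (×10) against intravenous parent drug at 1 mg/kg in ethanol cosolvent via femoral vein (n = 2).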

The nature of data set [5]: T max was determined. Format: ADME. Summed up: as §1

The molecule `CCCNC(=O)CCC(=O)O[C@H](C(=O)N1CSC(C)(C)[C@H]1C(=O)NC(C)(C)C)[C@H](Cc1ccccc1)NC(=O)COc1c(C)cccc1C` displayed a half-life in data set [1] of 922 min.

For `Cc1cccc(C)c1OCC(=O)N[C@@H](Cc1ccccc1)[C@H](O)C(=O)N1CSC(C)(C)[C@H]1C(=O)NC(C)(C)C`, the Cmax in data set [2] was determined as 1230 ng/mL. In data set [3], this molecule registered an AUC of 3580 ng·h/mL. In data set [4], this molecule came in with a bioavailability of 15.8%. In addition, the Tmax in data set [5] is 5 min.

As for `Cc1cccc(C)c1OCC(=O)N[C@@H](Cc1ccccc1)[C@H](OC(=O)CCCC(=O)NCCN)C(=O)N1CSC(C)(C)[C@H]1C(=O)NC(C)(C)C.Cl`, the peak concentration (Cmax) in data set [2] was 460 ng/mL. The AUC in data set [3] came to 2130 ng·h/mL. The same molecule registered a half-life in data set [1] of 1240 min. For the same molecule, the bioavailability in data set [4] turned out to be 9.4%. Moreover, the time to peak (Tmax) in data set [5] was 60 min.

In data set [2], `Cc1cccc(C)c1OCC(=O)N[C@@H](Cc1ccccc1)[C@H](OC(=O)CCC(=O)NCCN)C(=O)N1CSC(C)(C)[C@H]1C(=O)NC(C)(C)C.Cl` displayed a peak concentration (Cmax) of 650 ng/mL. Besides, in data set [3], the AUC was 3980 ng·h/mL. In addition, in data set [1], the half-life amounted to 12.7 min. The molecule also showed a bioavailability in data set [4] of 17.5%. For the same molecule, the Tmax in data set [5] is 240 min.

In data set [1], `Cc1cccc(C)c1OCC(=O)N[C@@H](Cc1ccccc1)[C@H](OC(=O)CCC(=O)NCc1ccccn1)C(=O)N1CSC(C)(C)[C@H]1C(=O)NC(C)(C)C.Cl` had a half-life of 48.5 min.

The molecule `Cc1cccc(C)c1OCC(=O)N[C@@H](Cc1ccccc1)[C@H](OC(=O)CCC(=O)NCCCN1CCOCC1)C(=O)N1CSC(C)(C)[C@H]1C(=O)NC(C)(C)C.Cl` displayed a Cmax in data set [2] of 410 ng/mL. This molecule also registered an AUC in data set [3] of 1570 ng·h/mL. The same molecule displayed a half-life in data set [1] of 79.5 min. This molecule had a bioavailability in data set [4] of 6.9%. Moreover, the Tmax in data set [5] is 30 min.

Take `Cc1cccc(C)c1OCC(=O)N[C@@H](Cc1ccccc1)[C@H](OC(=O)CCC(=O)NCCN1CCOCC1)C(=O)N1CSC(C)(C)[C@H]1C(=O)NC(C)(C)C.Cl`: the highest level in data set [2] (Cmax) was 1890 ng/mL. For the same molecule, the area under the curve (AUC) in data set [3] turned out to be 5250 ng·h/mL. Moreover, the half-life in data set [1] came to 40.3 min. Further, the bioavailability in data set [4] stood at 23.1%. Moreover, the Tmax in data set [5] was 30 min.

`Cc1cccc(C)c1OCC(=O)N[C@@H](Cc1ccccc1)[C@H](OC(=O)CCC(=O)NCc1cccnc1)C(=O)N1CSC(C)(C)[C@H]1C(=O)NC(C)(C)C.Cl` had a peak concentration (Cmax) in data set [2] of 1370 ng/mL. The same molecule yielded an AUC in data set [3] of 6000 ng·h/mL. The molecule further gave a half-life in data set [1] of 35.4 min. The bioavailability in data set [4] was 26.4%. Also, the time to peak (Tmax) in data set [5] was 30 min.

In the case of `Cc1cccc(C)c1OCC(=O)N[C@@H](Cc1ccccc1)[C@H](OC(=O)CCC(=O)NCCN1CCCCC1)C(=O)N1CSC(C)(C)[C@H]1C(=O)NC(C)(C)C.Cl`, the half-life in data set [1] was determined as 3.6 min.

As for `Cc1cccc(C)c1OCC(=O)N[C@@H](Cc1ccccc1)[C@H](OC(=O)CCCC(=O)NCCN1CCOCC1)C(=O)N1CSC(C)(C)[C@H]1C(=O)NC(C)(C)C.Cl`, in data set [2], the highest concentration (Cmax) was 480 ng/mL. The area under the curve (AUC) in data set [3] was found to be 1230 ng·h/mL. Further, in data set [1], the half-life turned out to be 2060 min. Further, the bioavailability in data set [4] was found to be 5.4%. Besides, the Tmax in data set [5] was 30 min.

In data set [2], `Cc1cccc(C)c1OCC(=O)N[C@@H](Cc1ccccc1)[C@H](OC(=O)CCC(=O)NCCN1CCCC1)C(=O)N1CSC(C)(C)[C@H]1C(=O)NC(C)(C)C.Cl` returned a Cmax of 840 ng/mL. This molecule also returned an exposure (AUC) in data set [3] of 3650 ng·h/mL. The molecule also yielded a half-life in data set [1] of 7.9 min. The bioavailability in data set [4] came out at 16.1%. In addition, the Tmax in data set [5] is 15 min.

In data set [2], `Cc1cccc(C)c1OCC(=O)N[C@@H](Cc1ccccc1)[C@H](OC(=O)CCC(=O)NCc1ccncc1)C(=O)N1CSC(C)(C)[C@H]1C(=O)NC(C)(C)C.Cl` yielded a Cmax of 1620 ng/mL. In data set [3], this molecule yielded an AUC of 6570 ng·h/mL. The half-life in data set [1] stood at 34.9 min. This molecule also displayed a bioavailability in data set [4] of 29%. For the same molecule, in data set [5], the Tmax was 30 min.
